Article PMC10373209 (ACS Omega, 2023)
“Also recorded” adds a separate entry of the source.

Experiments:
[1] = target: M-MLV Reverse Transcriptase (RT-MMLV) (Moloney murine leukemia virus, UniProt P03355); test: Retrotranscription inhibition; assay type: biochemical, myeloid murine leukemia virus
[2] = system: Δrad9 Δrad52 (ΔΔrad); test: Yeast growth inhibition dose-response, Δrad9 Δrad52; assay type: cell-based, Saccharomyces cerevisiae; details: for cytotoxicity in ΔΔrad (in words): 1–128 μM range; for DNA damage in S. cerevisiae (in words): inferred from hypersensitivity of Δrad9 Δrad52
How it was run: (§1)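 S. cerevisiae haploid MATa deletion strains (wild-type reference BY4741) were grown in YPD at 25 °C. In a broth microdilution assay, an inoculum of OD620 0.001 (~25,000 cells/mL) was exposed to test compound at 1–128 μM in 1:2 serial dilutions. The zero control was eight technical replicates of 1% (v/v) DMSO.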

[3] = target: Taq DNA polymerase (Thermus aquaticus, UniProt P19821); test: Taq DNA polymerase inhibition; assay type: biochemical; details: for inhibitory activity against Taq DNA polymerase (in words): PCR assay
[4] = system: SRP-ΔΔΔΔ (ΔΔΔΔpdr); test: Yeast growth inhibition dose-response, SRP-ΔΔΔΔ; assay type: cell-based, Saccharomyces cerevisiae; details: 1–128 μM range
How it was run: as §1

Taq DNA polymerase, sequence (P19821 whole entry): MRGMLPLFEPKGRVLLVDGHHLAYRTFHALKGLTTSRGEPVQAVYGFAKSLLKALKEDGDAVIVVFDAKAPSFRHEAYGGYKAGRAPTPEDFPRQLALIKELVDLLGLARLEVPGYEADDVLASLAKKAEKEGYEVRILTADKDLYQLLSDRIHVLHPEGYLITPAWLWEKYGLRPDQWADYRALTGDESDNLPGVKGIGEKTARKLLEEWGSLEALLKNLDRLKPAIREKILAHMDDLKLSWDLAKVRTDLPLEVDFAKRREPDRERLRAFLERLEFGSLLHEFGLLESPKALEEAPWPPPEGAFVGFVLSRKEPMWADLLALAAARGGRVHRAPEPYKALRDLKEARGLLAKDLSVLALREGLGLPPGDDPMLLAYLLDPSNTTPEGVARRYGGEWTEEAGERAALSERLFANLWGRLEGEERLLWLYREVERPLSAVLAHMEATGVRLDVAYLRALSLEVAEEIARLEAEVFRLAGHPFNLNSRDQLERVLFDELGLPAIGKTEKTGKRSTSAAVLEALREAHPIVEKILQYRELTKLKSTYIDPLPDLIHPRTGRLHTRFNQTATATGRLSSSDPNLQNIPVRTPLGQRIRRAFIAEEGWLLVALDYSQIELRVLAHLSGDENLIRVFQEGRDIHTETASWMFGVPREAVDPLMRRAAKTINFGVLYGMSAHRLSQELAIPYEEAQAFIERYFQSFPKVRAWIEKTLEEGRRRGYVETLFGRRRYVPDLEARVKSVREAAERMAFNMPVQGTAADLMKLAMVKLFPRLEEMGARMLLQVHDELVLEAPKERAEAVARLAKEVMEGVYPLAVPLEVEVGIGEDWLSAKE

O=c1cc(OCCCC2CO2)c2ccccc2o1 (stereo not drawn) [Compound 5a, 4-(3-(Oxiran-2-yl)propoxy)-2H-chromen-2-one]
activity in RT-PCR assay (in words) [1]: did not show activity
cytotoxicity in ΔΔrad (in words) [2]: Cytotoxicity was observed
DNA damage in S. cerevisiae (in words) [2]: showed DNA damaging activity

O=c1cc(CCl)c2ccc(O)cc2o1 [Compound 2a, 4-(Chloromethyl)-7-hydroxy-2H-chromen-2-one]
inhibitory activity against Taq DNA polymerase (in words) [3]: low or null in vitro activity

C=CCCOc1ccc2ccc(=O)oc2c1 [Compound 4b, 7-(But-3-en-1-yloxy)-2H-chromen-2-one]
cytotoxicity in ΔΔΔΔpdr strain (in words) [4]: cytotoxic

O=c1cc(CCl)c2c(O)cc(O)cc2o1 [Compound 2d, 4-(Chloromethyl)-5,7-dihydroxy-2H-chromen-2-one]
IC50 [3]: 20.7 ± 2.1 µM

O=c1ccc2ccc(OCCC3CO3)cc2o1 (stereo not drawn) [Compound 5b, 7-(2-(Oxiran-2-yl)ethoxy)-2H-chromen-2-one]
activity in RT-PCR assay (in words) [1]: without activity
cytotoxicity in ΔΔrad (in words) [2]: Cytotoxicity was observed
DNA damage in S. cerevisiae (in words) [2]: caused DNA damage; also recorded: showed DNA damaging activity

CCCCOc1ccc2ccc(=O)oc2c1 [Compound 6a, 7-Butoxy-2H-chromen-2-one]
cytotoxicity in ΔΔΔΔpdr strain (in words) [4]: cytotoxic

CC(=O)Oc1ccc2c(CSC(C)=O)cc(=O)oc2c1 [Compound 3c, 4-((Acetylthio)methyl)-2-oxo-2H-chromen-7-yl acetate]
IC50 [3]: 48.2 ± 1.2 µM

CC(=O)SCc1cc(=O)oc2ccc(O)cc12 [Compound 3e, S-((6-Hydroxy-2-oxo-2H-chromen-4-yl)methyl) ethanethioate]
IC50 [3]: 188 ± 19.4 µM

CC(=O)Oc1ccc2oc(=O)cc(CSC(C)=O)c2c1 [Compound 3g, 4-((Acetylthio)methyl)-2-oxo-2H-chromen-6-yl acetate]
inhibitory activity against Taq DNA polymerase (in words) [3]: without activity; also recorded: did not show in vitro activity
cytotoxicity in ΔΔΔΔpdr strain (in words) [4]: cytotoxic

CCCCCCCOc1ccc2ccc(=O)oc2c1 [Compound 6c, 7-(Heptyloxy)-2H-chromen-2-one]
cytotoxicity in ΔΔΔΔpdr strain (in words) [4]: cytotoxic

CC(=O)SCc1cc(=O)oc2cc(O)ccc12 [Compound 3d, S-((7-Hydroxy-2-oxo-2H-chromen-4-yl)methyl) ethanethioate]
IC50 [3]: 143 ± 4.22 µM

COc1ccc2oc(=O)cc(CSC(C)=O)c2c1 [Compound 3f, S-((6-Methoxy-2-oxo-2H-chromen-4-yl)methyl) ethanethioate]
inhibitory activity against Taq DNA polymerase (in words) [3]: absence of activity

O=c1ccc2ccc(OCCCC3CO3)cc2o1 (stereo not drawn) [Compound 5c, 7-(3-(Oxiran-2-yl)propoxy)-2H-chromen-2-one]
cytotoxicity in ΔΔrad (in words) [2]: Cytotoxicity was observed
DNA damage in S. cerevisiae (in words) [2]: caused DNA damage; also recorded: showed DNA damaging activity

CCCCCCOc1ccc2ccc(=O)oc2c1 [Compound 6b, 7-(Hexyloxy)-2H-chromen-2-one]
cytotoxicity in ΔΔΔΔpdr strain (in words) [4]: cytotoxic

C=CCCCOc1ccc2ccc(=O)oc2c1 [Compound 4c, 7-(Pent-4-en-1-yloxy)-2H-chromen-2-one]
cytotoxicity in ΔΔΔΔpdr strain (in words) [4]: cytotoxic

O=c1cc(CCl)c2ccc(O)c(O)c2o1 [Compound 2c, 4-(Chloromethyl)-7,8-dihydroxy-2H-chromen-2-one]
IC50 [3]: 142 ± 3.4 µM

O=c1cc(CCl)c2cc(O)ccc2o1 [Compound 2b, 4-(Chloromethyl)-6-hydroxy-2H-chromen-2-one]
inhibitory activity against Taq DNA polymerase (in words) [3]: low or null in vitro activity

CC(=O)OC[C@@H]1OC(Oc2ccc3ccc(=O)oc3c2)C(OC(C)=O)[C@H](OC(C)=O)C1OC(C)=O (stereo partly drawn) [Compound 7c, (2S,4R)-2-(Acetoxymethyl)-6-((2-oxo-2H-chromen-7-yl)oxy)tetrahydro-2H-pyran-3,4,5-triyl triacetate]
cytotoxicity in ΔΔΔΔpdr strain (in words) [4]: cytotoxic
